In the RNAGym collection of RNA variant scans (doi:10.1038/s41586-018-0170-7):

B1: tRNA (parent)
chain: GUUCCGUUGGCGUAAUGGUAACGCGUCUCCCUCCUAAGGAGAAGACUGCGGGUUCGAGUCCCGUACGGAACG

Variants of: B1
Test: yeast fitness, log relative to wild type (ln ratio); higher = fitter; tRNA-Arg(CCU), competitive growth, 37 C, 1 M NaCl
In short: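 In BY4742 missing the chromosomal gene, a combinatorial tRNA-Arg(CCU) variant library was maintained on a HIS3 centromeric plasmid. Selection ran ~6.5 generations (~26.5 h) in SC-HIS 1M NaCl at 37 °C, following 4 generations in SC-HIS at 30 °C, with three outputs per input and variant counts by 125 bp paired-end Illumina sequencing. Fitness is the natural log of a genotype's generations relative to the wild type's, with generations taken as inverse-variance-weighted, OD-scaled log2 output/input frequency.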

Variant | yeast fitness (ln)
U2C G6A A70U C71U | -0.0821
U2C G6A C27U A43C C46U C66A A70G C71U | -0.0721
U2C G6A C27U A43C C66U A69G A70U C71U | -0.351
U2C G6A C27U C46U C66U A70G C71U | -0.0332
U2C G6A C27U A43C C46U C66A A70G | -0.101
U2C G6A C27U A43C C46U C66A A70U | -0.0497
U2C G6A A43C C66U C71U | -0.115
U2C G6A A43C A70G C71U | -0.129
U2C G6A A43C C46U C66U A69G A70U C71U | -0.319
U2C G6A C27U C66A A69G A70G C71U | -0.0666
U2C G6A C27U C66A A70G C71U | -0.106
U2C G6A C27U A43C C46U C66A A69G A70G C71U | -0.19
U2C G6A C27U C46U C71U | -0.119
U2C G6A A43C C66U A70U | -0.06
U2C G6A A43C C66U A70G | -0.0213
U2C G6A | 0.0247
U2C G6A C27U C46U C66U A70G | -0.0278
U2C G6A C27U C46U C66U A70U | -0.112
U2C G6A C27U A70G C71U | -0.282
U2C G6A C27U A43C C46U A70U | -0.0327
U2C G6A C27U A43C C46U A70G | -0.133
U2C G6A A43C C46U A69G A70G | -0.241
U2C G6A A43C C46U A69G A70U | -0.0634
U2C G6A C27U C46U C66U | -0.136

Variant | yeast fitness (ln)
U2C G6A C27U A43C C46U C66U A70G C71U | -0.0215
U2C G6A C27U C66A A70U C71U | -0.269
U2C G6A C27U A43C C46U A69G A70U C71U | -0.359
U2C G6A C27U A43C C46U C66U A69G A70U | -0.173
U2C G6A C27U A43C C46U C66U A69G A70G | -0.0296
U2C G6A C27U C46U A70G C71U | -0.239
U2C G6A A70G | -0.0119
U2C G6A A70U | -0.0455
U2C G6A A43C C66U | -0.121
U2C G6A A43C C46U C66A A70G C71U | -0.108
U2C G6A C27U C66U A69G A70G | -0.0504
U2C G6A C27U A43C C46U A69G C71U | -0.113
U2C G6A C27U C46U A69G C71U | -0.172
U2C G6A A43C C66U A70U C71U | -0.305
U2C G6A C27U A43C C66A A70G C71U | -0.0895
U2C C66U C71U | -0.0912
U2C G6A C27U A43C A70U | -0.108
U2C G6A C27U A43C A70G | -0.153
U2C G6A A43C C66A A69G A70G C71U | -0.218
U2C G6A C27U A43C C46U C66U A70G | -0.0221
U2C G6A C27U A43C C46U C66U A70U | -0.0567
U2C G6A C27U A43C C46U C71U | -0.115
U2C G6A C27U A70G | -0.167
U2C G6A C27U A70U | -0.0574

Variant | yeast fitness (ln)
U2C C66U A70G C71U | -0.0234
U2C G6A A69G A70U C71U | -0.174
U2C G6A A43C C46U A69G C71U | -0.0945
U2C G6A C27U C46U C66A C71U | -0.101
U2C G6A C27U A43C C46U C66U A69G C71U | -0.281
U2C G6A C27U A43C C46U C66A A70U C71U | -0.268
U2C G6A A43C A69G C71U | -0.179
U2C G6A A43C A70U | -0.0469
U2C G6A A43C A70G | -0.231
U2C C71U | -0.101
U2C G6A C27U A43C | -0.0322
U2C G6A C27U C46U A69G A70U C71U | -0.295
U2C G6A C27U C46U A69G A70G | -0.236
U2C G6A C27U C46U A69G A70U | -0.152
U2C G6A C27U C46U C66U C71U | -0.119
U2C G6A C27U A43C C46U A69G A70U | -0.122
U2C G6A C27U A43C C46U A69G A70G | -0.0933
U2C G6A A43C C66U A70G C71U | -0.0302
U2C G6A C27U C46U | -0.0382
U2C G6A A69G A70G | -0.0526
U2C G6A A69G A70U | -0.0533
U2C G6A A43C C46U C66U A69G C71U | -0.332
U2C G6A C27U A43C C66U C71U | -0.148
U2C G6A C27U A43C A70G C71U | -0.156

Variant | yeast fitness (ln)
U2C C66U A70U C71U | -0.152
U2C G6A C27U A43C C66U A69G A70G | -0.0511
U2C G6A C27U A43C C66U A69G A70U | -0.33
U2C G6A A43C C46U C66A | -0.2
U2C G6A A43C C46U C66U | -0.0992
U2C G6A C27U A43C C46U A69G A70G C71U | -0.13
U2C G6A C27U C46U C66A A70U C71U | -0.172
U2C G6A C27U A43C C46U A70G C71U | -0.0979
U2C G6A A43C C46U C71U | -0.0721
U2C G6A A43C C46U A70U C71U | -0.09
U2C G6A A43C C46U C66U C71U | -0.0554
U2C G6A A43C C46U C66U A69G A70G | -0.00874
U2C G6A A43C C46U C66U A69G A70U | -0.3
U2C G6A C27U A43C C66U A69G A70G C71U | -0.293
U2C G6A C27U A43C C46U C66U C71U | -0.122
U2C G6A C27U A43C A69G A70U | -0.215
U2C G6A C27U A43C A69G A70G | -0.211
U2C G6A C27U C46U C66U A70U C71U | -0.174
U2C G6A C27U C46U A70U | -0.0585
U2C G6A C27U C46U A70G | -0.0764
U2C G6A A43C C46U | -0.0201
U2C G6A C27U A43C A69G A70U C71U | -0.384
U2C G6A C27U C46U C66A A70U | -0.0453
U2C G6A C27U C46U C66A A70G | -0.0252

Variant | yeast fitness (ln)
U2C G6A A43C C66U A69G A70G C71U | -0.072
U2C C66U A70G | -0.00448
U2C C66U A70U | -0.0706
U2C G6A C27U C66U | -0.217
U2C G6A C27U A43C C66U A69G C71U | -0.35
U2C G6A C27U C46U C66A A70G C71U | -0.228
U2C G6A A43C C66U A69G A70G | -0.0192
U2C G6A A43C C66U A69G A70U | -0.232
U2C G6A A43C | -0.0449
U2C G6A C27U A43C C46U C66U A69G A70U C71U | -0.32
U2C G6A C27U C46U C66U A69G A70U C71U | -0.289
U2C G6A C27U A43C C46U A70U C71U | -0.113
U2C G6A C27U A43C C46U C66U A70U C71U | -0.225
U2C G6A A43C A70U C71U | -0.126
U2C G6A C27U | -0.0332
U2C G6A C27U A43C C66U A70U | -0.091
U2C G6A C27U A43C C66U A70G | -0.0396
U2C G6A C27U C46U A70U C71U | -0.123
U2C G6A A43C C46U C66U A69G A70G C71U | -0.0188
U2C G6A C27U A43C C66A A70U | -0.0983
U2C G6A A43C C46U A69G A70U C71U | -0.399
U2C G6A A43C C46U C66U A70U C71U | -0.199
U2C G6A A43C C66A A70U | -0.0851
U2C G6A A43C C46U C66A A70U | -0.0148

Variant | yeast fitness (ln)
U2C G6A A43C C46U C66A A70G | -0.123
U2C G6A A43C A69G A70G C71U | -0.153
U2C G6A A43C A69G A70G | -0.0768
U2C G6A A43C A69G A70U | -0.0661
U2C G6A C27U A43C C66U A70U C71U | -0.309
U2C G6A C27U A70U C71U | -0.141
U2C G6A A43C C71U | -0.0318
U2C G6A A69G A70G C71U | -0.394
U2C G6A A43C C46U C66A C71U | -0.127
U2C G6A A70G C71U | -0.105
U2C G6A C27U A43C C66U | -0.179
U2C G6A C27U C46U A69G A70G C71U | -0.331
U2C G6A A43C A69G A70U C71U | -0.279
U2C G6A C27U C46U C66A A69G A70U C71U | -0.384
U2C G6A C27U A43C A69G C71U | -0.29
U2C G6A C27U C46U C66U A69G A70G | -0.0335
U2C G6A C27U C46U C66U A69G A70U | -0.284
U2C G6A C27U C46U C66A A69G A70G C71U | -0.188
U2C G6A A43C C66A A70U C71U | -0.261
U2C G6A A69G C71U | -0.176
U2C G6A A43C C46U C66U A70G C71U | -0.0112
U2C G6A C27U C46U C66U A69G A70G C71U | -0.0479
U2C G6A A43C C66U A69G A70U C71U | -0.366
U2C G6A A43C C46U A70G C71U | -0.112

Variant | yeast fitness (ln)
U2C G6A A43C C46U A70U | -0.0234
U2C G6A A43C C46U A70G | -0.0922
U2C G6A C27U A43C C46U C66U A69G A70G C71U | -0.0764
U2C G6A C27U A43C C46U C66A C71U | -0.216
U2C G6A C27U A69G A70G C71U | -0.216
U2C G6A C27U A69G A70U | -0.115
U2C G6A C27U A69G A70G | -0.252
U2C G6A A43C C46U C66A A69G A70G C71U | -0.112
U2C G6A C27U A43C C46U | -0.0171
U2C G6A C27U A43C A70U C71U | -0.243
U2C G6A C27U C46U C66U A69G C71U | -0.271
U2C G6A C27U A69G C71U | -0.0988
U2C G6A C27U A69G A70U C71U | -0.309
U2C G6A A43C C46U A69G A70G C71U | -0.101
U2C G6A C27U A43C C46U C66U | -0.0567
U2C G6A C27U A43C C66U A70G C71U | -0.101
U2C G6A A43C C46U C66A A70U C71U | -0.0318
U2C G6A C27U A43C C71U | -0.209
U2C G6A C27U C66A A70U | -0.0448
U2C G6A C27U A43C C66A C71U | -0.333
U2C G6A C27U A43C A69G A70G C71U | -0.256
U2C G6A A43C C46U C66U A70G | -0.0107
U2C G6A A43C C46U C66U A70U | -0.209
